MPTP inh: mitochondrial permeability transition pore inhibitors, primary screen, biochemical, isolated mouse mitochondria, absorbance; AID 602449, 2012; actives 1.4% (n = 360,000); inhibition, % at 10 µM; Ca2+ swelling absorbance, 30 min;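 active = inhibition of 50% or more, scaled per plate between neutral and stimulator controls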
Exocytosis inh: LAMP-1 surface exposure blockers, TALL-104 cells – cell-based, flow cytometry, MLPCN library, primary screen | TALL-104 LAMP-1 surface exposure; cells stimulated with thapsigargin and PMA | inhibition, % at 10 µM | actives 0.66% (n = 360,000);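 active = inhibition above about 55%, limit read from the data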
T cell modulator: modulators of CD8 T cell-vesicle binding, primary screen, mouse 2C CD8+ T cells, flow cytometry; 2C CD8+ T cell-vesicle binding; active compounds read low; response (vesicle binding), % at 7 µM; actives 0.068% (n = 330,000);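 active = response, share of CD8 T cells binding vesicles, and their 90th percentile fluorescence all below set limits, cut at about 80% in these data, passing the limit was not always enough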;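 also: values below 100% mean blocked vesicle binding to the CD8+ T cells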
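Also added: QL9-peptide-loaded Drosophila micro-vesicles bearing Ld, ICAM-1 and B7-1; Test system: purified 2C TCR transgenic mouse naive CD8+ T cells; Measured by: cytometric PE anti-B7-1 and Alexa647 anti-CD8 signals after 1% paraformaldehyde fixation; Timing: binding step 1.5 h, 37 °C, antibody labelling 20 min, ice.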
B2AR ag: beta2AR agonists driving receptor internalization, primary screen, cell-based, FAP fluorogen, flow cytometry. response, % (no concentration beside the values). Beta-2 adrenergic receptor (Homo sapiens), P07550. actives 0.43% (n = 340,000). Am2.2-beta2AR cells;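 active = response above a set limit, near 3 SD of response in nonfluorescent compounds, cut at about 42% in these data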
Target sequence (P07550 whole entry, looked up): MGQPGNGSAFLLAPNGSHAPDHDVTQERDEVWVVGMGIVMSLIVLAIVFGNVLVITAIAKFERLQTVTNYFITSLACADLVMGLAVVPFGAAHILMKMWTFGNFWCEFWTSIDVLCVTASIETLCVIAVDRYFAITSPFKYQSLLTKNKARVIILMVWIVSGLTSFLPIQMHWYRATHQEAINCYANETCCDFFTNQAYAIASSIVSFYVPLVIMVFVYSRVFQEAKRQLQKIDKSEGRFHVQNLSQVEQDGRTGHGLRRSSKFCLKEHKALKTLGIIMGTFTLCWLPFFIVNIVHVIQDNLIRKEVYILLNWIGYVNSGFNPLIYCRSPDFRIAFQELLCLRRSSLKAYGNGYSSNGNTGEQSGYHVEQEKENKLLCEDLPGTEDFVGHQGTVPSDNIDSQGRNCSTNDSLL
rCAG binder: binders of r(CAG) RNA repeats, primary screen, biochemical, fluorescence; r(CAG) RNA repeat, TO-PRO-1 dye displacement fluorescence; inhibition, % at 3 µM; actives 1.3% (n = 370,000);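 active = inhibition above the plate cutoff, the mean of all test compounds on that plate plus 3 SD, cut at about 35% in these data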;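 also: higher means more dye released from RNA so lower well fluorescence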
V-ATPase pH: regulators of yeast V-ATPase proton pumping, primary screen, pHLuorin cytosolic pH fluorescence; response, % at 10 µM; actives 0.37% (n = 350,000); S. cerevisiae; in the data active = response mostly above about 7.3%, no sharp cut-off; inactive = mostly below about 5.4%; also: actives read high
rCAG binder conf: small molecules binding CAG repeat RNA – biochemical, fluorescence, confirmation. actives 70% (n = 4,300). shares compounds with rCAG binder. AID 652065, 2013. r(CAG) RNA repeat, TO-PRO-1 dye displacement fluorescence. inhibition, % at 3 µM;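 active = inhibition above a per-plate cutoff, the mean inhibition of sample wells plus 3 SD, cut at about 35% in these data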;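 also: loss of TO-PRO-1 fluorescence as compound displaces dye from 1x1 AA loop RNA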
dCAG dye counter: displacement of TO-PRO-1 from CAG DNA duplex, counter-screen for rCAG RNA repeat binder project, biochemical, fluorescence, TO-PRO-1 dye, d(CAG) DNA oligo | AID 652068, 2013 | d(CAG) DNA oligo TO-PRO-1 dye displacement | actives 94% (n = 4,300) | shares compounds with rCAG binder | inhibition, % at 3 µM;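 active = inhibition above its plate's cutoff, the mean test-well inhibition plus 3 SD, cut at about 4.8% in these data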;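 also: hits displace the dye from DNA and so lower well fluorescence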
DNA CAG DR: inhibitors of DNA CAG/GTC TO-PRO-1 complex, dose response, counter-screen for rCAG RNA repeat binder project, biochemical, fluorescence, TO-PRO-1 dye; DNA CAG/GTC duplex TO-PRO-1 dye displacement fluorescence; IC50, µM; shares compounds with rCAG binder; actives 20% (n = 250); in the data active = IC50 below about 10 µM
A number is an active result; – = inactive; · = not tested or not shown. Compounds with a hit are over-represented: about 3.8% of the library has one in this group of screens.

SMILES | MPTP inh | Exocytosis inh | T cell modulator | B2AR ag | rCAG binder | V-ATPase pH | rCAG binder conf | dCAG dye counter | others
COc1ccc(/C=C2\CC3(OC(=O)c4cccc(F)c4)CCCN2C3)cc1 (stereo not drawn) | · | · | · | · | – | · | · | ·
COc1ccccc1NS(=O)(=O)c1ccc(C)c(C(=O)Nc2ccc(S(=O)(=O)Nc3onc(C)c3C)cc2)c1 | – | – | · | – | 63 | – | 57 | 22
O=c1[nH]n2c(=O)c3c([nH]c2c1N=Nc1cccc(Cl)c1)CCC3 | – | – | – | – | 85 | – | 73 | 31 | DNA CAG DR=8.4
CCc1ccc([C@@H]2CC=C(C(=O)O)[C@H](c3ccccc3F)N2S(=O)(=O)c2ccc(C)cc2)cc1 | – | – | – | – | 68.8 | – | 72.8 | 34.7
COc1cc2ccccc2cc1C(=O)NC(=S)Nc1cccc(C(=O)O)c1 | – | – | – | – | 39 | – | 69 | 34
O=C(CCc1ccccc1)N[C@H]1[C@H](OCc2ccccc2)CCC[C@@]12C(=O)N(Cc1ccccc1)c1ccc(-c3ccccn3)cc12 | · | · | · | · | – | · | · | ·
Cc1ccc(NC(=O)NNC(=O)CSC2CCc3ccccc32)c(C)c1 (stereo not drawn) | · | · | · | · | – | · | · | ·
Cn1cccc1C(=O)N1CCN(S(=O)(=O)c2ccc(C(C)(C)C)cc2)CC1 | · | · | · | · | – | · | · | ·
N=c1n(CCO)c2ccccc2n1CCOc1ccccc1 | – | – | – | – | – | – | · | ·
COC(=O)c1cccc(CSc2nc(-c3ccccc3)c(C#N)c(=O)[nH]2)c1 | – | – | – | – | 75.4 | – | 62.5 | 23.1
O=C(O)c1ccc2c(c1)C(=O)N(CCCCCCCN1C(=O)c3ccc(C(=O)O)cc3C1=O)C2=O | – | – | – | – | 37.2 | – | – | –
Cc1ccc(NC(=S)NNc2ccc([N+](=O)[O-])cc2S(=O)(=O)Nc2ccccc2C(=O)O)cc1C | – | – | – | – | 91 | – | 94 | 70
O=C(O)CC1S/C(=N/N=C/c2ccc(-c3ccc(Cl)cc3[N+](=O)[O-])o2)NC1=O (stereo not drawn) | – | – | – | – | 43 | – | – | 6.6
Cc1ccc(-n2[nH]c(C)c(C=Nc3ccc(S(=O)(=O)Nc4nccs4)cc3)c2=O)c(C)c1 | · | · | – | · | · | · | · | ·
CCOC(=O)[C@@]12CCCC=C1N(CCc1ccc(Cl)cc1)C(=O)[C@H]2CC(=O)N1CCOCC1 | · | · | · | · | – | · | · | ·
CCOc1cc(/C=N/Nc2ccc(S(=O)(=O)Nc3ccccc3C(=O)O)cc2[N+](=O)[O-])cc(Cl)c1O | – | – | · | · | 67 | – | 93 | 73
Cc1ccc(-n2c(SCC(=O)NN=Cc3c[nH]c4ccccc34)nnc2-c2ccccc2)cc1 | · | · | · | · | – | · | · | ·
O=C(COc1ccc(Br)cc1)Nc1ccc(C(=O)Nc2ccccc2C(=O)O)cc1 | – | – | – | – | – | – | · | ·
Cc1ccc(N=C2NC(=O)/C(=C/C=C/c3ccco3)S2)cc1 | – | – | – | – | 58.6 | – | 53.9 | 26.4
Nc1[nH]c(C(=O)c2ccc(Br)cc2)c(-c2ccc(Cl)cc2)c1C(=O)NCCc1c[nH]c2ccccc12 | · | · | · | · | – | · | · | ·
COc1ccc(C(=O)N2C(=S)NC(=O)/C2=C\c2ccc(C)cc2)cc1 | – | – | – | – | 64 | – | 66 | 31
COC(=O)c1ccc(CNC(=O)COC(=O)CCC(=O)c2ccc(F)cc2)cc1 | – | – | – | – | – | – | · | ·
COc1cc(/C=C2\C(=N)N3N=C(S(C)(=O)=O)SC3=NC2=O)ccc1OC(=O)c1ccco1 | – | – | – | – | 43 | – | 80 | 48

Screening data: PubChem BioAssay, several laboratories
